Test results as given in ChEMBL document CHEMBL4265974, “Discovery of RG7834: The First-in-Class Selective and Orally Available Small Molecule Hepatitis B Virus Expression Inhibitor with Novel Mechanism of Action” (J Med Chem, 2018).

Key:
[1] = tested on: Mus musculus; experiment: AUC (0 to infinity) in BALB/C mouse plasma at 2 mg/kg, po administered as single dose by LC-MS/MS analysis; format: ADME, organism-based; design: dose 2 mg/kg, route oral, time infinity; settings: in vivo
[2] = Oral bioavailability in cynomolgus monkey; format: ADME, organism-based, Macaca fascicularis; settings: in vivo
[3] = Dissociation constant, pKa of the compound; format: physicochemical
[4] = Apparent permeability across apical to basolateral side in human Caco2 cells at 10 uM after 1 hr; format: ADME, cell-based; settings: Caco-2
Procedure, shortened: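 Caco-2 monolayers; 10 µM compound in pH 7.4 HBSS added to apical side (A→B) or basolateral side (B→A), receiver holding pH 7.4 HBSS with 1% DMSO. Incubated 1 h at 37 °C, 5% CO2, 95% humidity. Drug amounts on both sides measured and permeability calculated for each direction.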

[5] = Volume of distribution at steady state in BALB/C mouse at 1 mg/kg, iv by LC-MS/MS analysis; format: ADME, organism-based; settings: in vivo, read-out: Vdss
Procedure, shortened: (§1)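 Male BALB/C mice given single doses of 1 mg/kg iv (5% DMSO, 40% PEG400, 55% saline), or 2 or 14.5 mg/kg po (1% RC-591 in water). Blood taken at set times into sodium heparin and plasma separated at 4 °C; livers from po groups taken right after bleeding, rinsed and blotted. Plasma and liver levels measured by LC–MS/MS.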

[6] = Cmax in BALB/C mouse plasma at 1 mg/kg, iv administered as single dose by LC-MS/MS analysis; format: ADME, organism-based; design: dose 1 mg/kg, route intravenous; procedure, shortened: as §1
[7] = Cmax in BALB/C mouse plasma at 2 mg/kg, po administered as single dose by LC-MS/MS analysis; format: ADME, organism-based; design: dose 2 mg/kg, route oral; procedure, shortened: as §1
[8] = Cmax in BALB/C mouse plasma at 14.5 mg/kg, po administered as single dose by LC-MS/MS analysis; format: ADME, organism-based; design: dose 14.5 mg/kg, route oral; procedure, shortened: as §1
[9] = tested on: Mus musculus; experiment: AUC (0 to infinity) in BALB/C mouse plasma at 1 mg/kg, iv administered as single dose by LC-MS/MS analysis; format: ADME, organism-based; design: dose 1 mg/kg, route intravenous, time infinity; settings: in vivo
[10] = Oral bioavailability in BALB/C mouse at 2 mg/kg administered as single dose by LC-MS/MS analysis; format: ADME, organism-based; settings: in vivo; procedure, shortened: as §1
[11] = AUC (0 to t) in BALB/C mouse plasma at 14.5 mg/kg, po administered as single dose by LC-MS/MS analysis; format: ADME, organism-based; settings: in vivo
[12] = Cmax in BALB/C mouse liver at 14.5 mg/kg, po administered as single dose by LC-MS/MS analysis; format: ADME, organism-based; design: dose 14.5 mg/kg, route oral; procedure, shortened: as §1
[13] = AUC (0 to t) in BALB/C mouse liver at 14.5 mg/kg, po administered as single dose by LC-MS/MS analysis; format: ADME, organism-based; settings: in vivo
[14] = Ratio of AUC (0 to t) in BALB/C mouse liver to plasma at 14.5 mg/kg, po administered as single dose by LC-MS/MS analysis; format: ADME, organism-based; settings: read-out: Ratio AUC
[15] = Lipophilicity, log D of the compound; format: physicochemical; settings: octanol/water

COCCCOc1cc2c(cc1OC)-c1cc(=O)c(C(=O)O)cn1[C@H](C(C)C)C2
AUC [1]: 490 ng·mL·h | bioavailability [2]: 57% | pKa [3]: 5.79 | Papp A→B at 1 h, 10 µM [4]: 12.8 ×10⁻⁶ cm/s | Vd [5]: 2.07 L/kg | Cmax [6]: 466 ng/mL | Cmax [7]: 322 ng/mL | Cmax [8]: 2040 ng/mL | AUC [9]: 398 ng·mL·h | bioavailability [10]: 62% | AUCt [11]: 4366 ng·mL·h | Cmax [12]: 11000 ng/mL | AUCt [13]: 17265 ng·mL·h | Kp [14]: 4 | logD [15]: 1.28
